Measured values published in article PMC4980077 (The FEBS journal, 2016).
“Also recorded” adds a separate entry of the source. Each block holds one molecule with its values, some of them ahead of it.

Legend:
[1] = system: PKA:AKAP interaction; details: through an allosteric effect away from the D/D domain; ref [32]; cited from earlier work
[2] = system: PKG Iα; test: 32P phosphorylation assay with PKG Iα; assay type: biochemical; details: PKG Iα 20 nM, pH 7.5; n = 3
In short: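 Substrate was His-tagged human smAKAP (wild type, or S66D with PKA-Cα) at 10 μM. It was incubated with 20 nM recombinant kinase in 50 mM MOPS pH 7.5 containing 10 mM MgCl2, 200 μM ATP and [32P]ATP. Aliquots were quenched in 30% acetic acid at 0, 5, 10 and 15 min. Results are means ± SD of 3 independent experiments.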

[3] = Circular dichroism of AKB peptides; assay type: physicochemical; details: 0.1 M Tris pH 8.5, Jasco J-810
[4] = system: PKA-RIβ; test: Confocal colocalization with PKA-RIβ-mKO2 in HeLa cells; assay type: cell-based; details: transfected, confocal, unstimulated
In short: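 HeLa cells co-expressed GFP-tagged smAKAP (wild type, S66E or S66D) with mKO2-tagged PKA-RIα or RIβ. Cells were washed in ice-cold PBS, fixed in ice-cold 4% formaldehyde in PBS, washed twice and imaged by confocal microscopy through a 63× oil objective. Stimulated cells received calyculin A plus 8-CPT-cAMP and were imaged live.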

[5] = system: PKA-RIα; test: Confocal colocalization with PKA-RIα in HeLa cells; assay type: cell-based; details: transfected, confocal, PKA-RIα-mCherry

α-helix propensity by CD [3]: ~ 45%
Molecule: IVILEYAHRLSQDILCDALQQWAC [AKB-wt]

secondary structure by CD [3]: no secondary structure
Molecule: IVILEYAHRLpSQDILCDALQQWAC [AKB-pSer66]

More lines, now with the values behind:

Molecule: Nc1cc(Cc2ccc(O)c(N)c2)ccc1O [FMP-API-1]
inhibition of PKA binding to AKAPs [1]: inhibit the binding of PKA to AKAPs

Molecule: His6-smAKAP: recombinant human His-tagged smAKAP (wt), called smAKAP-wt in the phosphorylation assay
phosphorylation by PKG Iα compared with PKA [2]: only PKA phosphorylated

Molecule: IVILEYAHRLDQDILCDALQQWAC [AKB-S66D]
secondary structure by CD [3]: no secondary structure

Molecule: IVILEYAHRLEQDILCDALQQWAC [AKB-S66E]
secondary structure by CD [3]: no secondary structure

Molecule: smAKAP-wt-GFP: wild-type smAKAP GFP fusion expressed in transfected cells
colocalization with PKA-RIβ-mKO2 [4]: strong colocalization along the plasma membrane; also recorded: colocalization at the plasma membrane
colocalization with PKA-RIα [5]: strong colocalization along the plasma membrane
